The values that follow come from ChEMBL document CHEMBL5042480, “3CL Protease Inhibitors with an Electrophilic Arylketone Moiety as Anti-SARS-CoV-2 Agents” (J Med Chem, 2022).

As usually defined, the CC50 is the concentration that lowers cell viability or growth by half. For orientation: Cmax means the highest concentration seen after dosing. The term AUC(0-inf) denotes total exposure, with the tail of the curve extrapolated. Usually half-life stands for the time in which the quantity being followed falls by half. By MRT is commonly meant the average time that molecules of a dose stay in the body. Broadly, the clearance is the volume of plasma or blood freed of the substance per unit of time. The Papp is the rate of passage across a membrane or cell layer, normalised by area and donor concentration.

The nature of data set [1]: Drug metabolism in rat hepatocytes assessed as CYP450-catalysed oxidative pathway mediated metabolite formation at 10 uM incubated upto 2 hrs by LC/UV/MS analysis. The data set is classed as ADME, cell-based, Hepatocyte. The gist of the method: (§1)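 Hepatocytes were suspended at 6 × 10^5 viable cells/mL in KHB buffer and given compound at 10 μM. Incubation was 0 and 2 h at 37 °C under 5% CO2, stopped with acetonitrile. After centrifugation, supernatant metabolites were analysed by LC/UV/MS.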

Data set [2] in a line: Drug metabolism in rat hepatocytes assessed as amide hydrolysis mediated HC-7 metabolite formation at 10 uM incubated upto 2 hrs by LC/UV/MS analysis. The format is ADME, cell-based, Hepatocyte. The procedure, abridged: as §1
A short description of data set [3]: Cytotoxicity against African green monkey Vero cells assessed as cell viability incubated for 24 hrs by MTT assay. The format is toxicity, cell-based. To be noted: chlorocebus sabaeus. The gist of the method:
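Vero cells were seeded at 1.0 × 10^4 cells/well and cultured overnight at 37 °C. Compound was added for 24 h, and viability was measured by MTT assay with absorbance at 570 nm.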
In general terms: Tetrazolium dyes change colour on reduction, which living cells bring about.

Data set [4] relates to SARS-CoV-2. As to the kind of experiment: Antiviral activity against SARS coronavirus 2 infected in African green monkey Vero cells assessed as blockade of viral proliferation at 25 uM incubated for 48 hrs by cytopathic effect assay. The data set is classed as functional, organism-based. To be noted: Severe acute respiratory syndrome coronavirus 2.
The subject of data set [5] is SARS-CoV-2. As to the kind of experiment: Antiviral activity against SARS coronavirus 2 infected in African green monkey VeroE6/TMPRSS2 cells upto 10 uM in presence of MDR-1 inhibitor CP-100356 measured after 24 hrs post-infection by qRT-PCR analysis. The data set is classed as functional, organism-based. Conditions: Severe acute respiratory syndrome coronavirus 2; Vero; dose microM <=10, time 24.0 hrs. For orientation: Real-time PCR tracks product formation cycle by cycle.

Data set [6] can be described thus: Protein binding in human plasma incubated for 6 hrs by quadrupole mass spectrometry coupled UFLC analysis. The data set is classed as ADME, cell-free. Conditions: read-out: PPB.
The target of data set [7] is T1, Cytochrome P450 1A2 (Homo sapiens, UniProt P05177).
T1 sequence (P05177 whole entry): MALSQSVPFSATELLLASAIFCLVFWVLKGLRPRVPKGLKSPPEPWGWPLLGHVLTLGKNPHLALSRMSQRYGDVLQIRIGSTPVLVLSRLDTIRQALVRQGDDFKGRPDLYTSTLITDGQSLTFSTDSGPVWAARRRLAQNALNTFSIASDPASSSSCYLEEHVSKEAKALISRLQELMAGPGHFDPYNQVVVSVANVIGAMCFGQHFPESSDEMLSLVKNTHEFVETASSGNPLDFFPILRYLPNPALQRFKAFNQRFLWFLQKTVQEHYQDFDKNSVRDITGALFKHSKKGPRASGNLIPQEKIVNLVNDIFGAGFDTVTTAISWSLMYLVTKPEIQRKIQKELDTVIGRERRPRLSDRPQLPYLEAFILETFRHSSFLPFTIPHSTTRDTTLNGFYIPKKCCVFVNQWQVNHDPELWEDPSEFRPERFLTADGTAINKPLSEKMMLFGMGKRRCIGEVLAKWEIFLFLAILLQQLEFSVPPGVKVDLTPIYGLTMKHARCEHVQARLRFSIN
As to the kind of experiment: Inhibition of CYP1A2 in human liver microsome at 10 uM. The data set is classed as toxicity. Conditions: microsomes. The gist of the method: (§2)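 Human liver microsomes (0.1 mg protein/mL) were mixed with compound at 10 μM and probe substrates in phosphate buffer pH 7.4: tacrine (CYP1A2), paclitaxel (2C8), tolbutamide (2C9), dextromethorphan (2D6) and midazolam (3A4). Reactions were started with an NADPH-generating system, run 10 min at 37 °C and stopped with acetonitrile. Metabolites were measured by LC/MS/MS and activity expressed as % remaining versus the no-inhibitor control.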

The target in data set [8] is Cytochrome P450 2D6 (Homo sapiens, UniProt P10635). As to the kind of experiment: Inhibition of CYP2D6 in human liver microsome at 10 uM. The format is toxicity. Conditions: microsomes. The procedure, abridged: as §2
Chain of Cytochrome P450 2D6 (P10635 whole entry): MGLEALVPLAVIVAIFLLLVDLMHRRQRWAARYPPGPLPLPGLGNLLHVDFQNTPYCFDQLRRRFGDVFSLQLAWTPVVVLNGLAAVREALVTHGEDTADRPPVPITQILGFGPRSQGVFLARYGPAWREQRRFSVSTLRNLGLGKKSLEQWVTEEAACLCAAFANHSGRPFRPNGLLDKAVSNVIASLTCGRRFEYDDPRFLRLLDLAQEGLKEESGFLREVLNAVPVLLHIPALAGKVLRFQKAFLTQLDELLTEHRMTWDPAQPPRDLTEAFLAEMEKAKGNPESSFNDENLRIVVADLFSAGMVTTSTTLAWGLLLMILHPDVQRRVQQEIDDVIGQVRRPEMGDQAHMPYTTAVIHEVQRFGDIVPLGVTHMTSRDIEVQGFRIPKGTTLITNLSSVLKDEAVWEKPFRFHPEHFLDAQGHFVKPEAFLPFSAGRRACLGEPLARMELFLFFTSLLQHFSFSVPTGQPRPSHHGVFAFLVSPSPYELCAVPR
For orientation: Liver microsomes are vesicles of endoplasmic reticulum, rich in cytochrome P450 enzymes.

For data set [9], the target named is T2, Cytochrome P450 2C8 (Homo sapiens, UniProt P10632).
T2 sequence (P10632 whole entry): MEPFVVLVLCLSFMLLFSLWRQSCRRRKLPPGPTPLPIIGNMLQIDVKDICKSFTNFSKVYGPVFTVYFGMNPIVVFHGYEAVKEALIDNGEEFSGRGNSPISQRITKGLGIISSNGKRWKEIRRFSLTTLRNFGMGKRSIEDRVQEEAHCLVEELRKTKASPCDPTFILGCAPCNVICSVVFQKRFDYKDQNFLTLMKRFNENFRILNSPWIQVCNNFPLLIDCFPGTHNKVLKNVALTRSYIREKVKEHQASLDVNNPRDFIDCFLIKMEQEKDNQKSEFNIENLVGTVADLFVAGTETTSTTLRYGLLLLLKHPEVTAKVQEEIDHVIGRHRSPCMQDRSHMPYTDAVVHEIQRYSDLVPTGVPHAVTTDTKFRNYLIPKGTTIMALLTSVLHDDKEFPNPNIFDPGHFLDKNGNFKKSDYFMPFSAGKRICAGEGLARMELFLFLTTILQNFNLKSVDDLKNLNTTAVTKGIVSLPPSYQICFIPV
As to the kind of experiment: Inhibition of CYP2C8 in human liver microsome at 10 uM. The format is toxicity. To be noted: microsomes. The procedure, abridged: as §2

Data set [10] relates to TK6. As to the kind of experiment: Mutagenicity against human TK6 cells assessed as induction of micronuclei formation by Micro-flow assay. The format is toxicity, cell-based. The procedure, abridged: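 Human TK6 lymphoblastoid cells were treated either 3 h with 1% S9 followed by 21 h recovery, or continuously for 24 h without S9, at 37 °C under 5% CO2. Relative population doubling was used for cytotoxicity. Positive controls were cyclophosphamide and mitomycin C.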

A short description of data set [11]: Cmax in overnight-fasted Wistar rat at 0.5 mg/kg, po measured upto 7 hrs by quadrupole mass spectrometry coupled UFLC analysis. The data set is classed as ADME, organism-based. Also noted: route oral, dose 0.5 mg/kg, time <=7. Conditions: in vivo. The gist of the method: (§3)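 Conscious, freely moving male Wistar rats received compound in saline at 4 mL/kg, either i.v. via jugular vein at 0.1 mg/kg or by oral gavage at 0.5 mg/kg. Cannula blood was sampled up to 7 h and plasma measured by LC-MS/MS. Analysis was noncompartmental (trapezoidal AUC); Cmax and tmax were taken as observed, and t1/2 from log-linear terminal regression over at least 3 points. Mean ± SD, n = 5.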

Data set [12] is described as follows: AUC (0 to infinity) in overnight-fasted Wistar rat at 0.5 mg/kg, po measured upto 7 hrs by quadrupole mass spectrometry coupled UFLC analysis. The format is ADME, organism-based. Also noted: route oral, dose 0.5 mg/kg, time <=7. To be noted: in vivo. The procedure, abridged: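 Male Wistar rats, conscious and unrestrained, were given the compound in saline at 4 mL/kg, either as an i.v. bolus via the left jugular vein or by oral gavage. Heparinized blood was drawn from a cannula at set times up to 7 h and the plasma analysed by LC-MS/MS. AUC0–7 and AUC0–∞ came from noncompartmental trapezoidal analysis; mean ± SD, n = 5.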

A short description of data set [13]: Half life in overnight-fasted Wistar rat at 0.1 mg/kg, iv measured upto 7 hrs by quadrupole mass spectrometry coupled UFLC analysis. The format is ADME, organism-based. To be noted: in vivo. The procedure, abridged:
as §3

Data set [14] can be described thus: MRT (total) in overnight-fasted Wistar rat at 0.1 mg/kg, iv measured upto 7 hrs by quadrupole mass spectrometry coupled UFLC analysis. To be noted: in vivo. The format is ADME, organism-based. The procedure, abridged: as §3
Data set [15] in a line: Total clearance in overnight-fasted Wistar rat at 0.1 mg/kg, iv measured upto 7 hrs by quadrupole mass spectrometry coupled UFLC analysis. The format is ADME, organism-based. To be noted: in vivo. The procedure, abridged:
as §3

A short description of data set [16]: Apparent permeability in human Caco-2 monolayer cells at 1 uM and measured upto 120 mins by LC-MS/MS analysis. The data set is classed as ADME, cell-based. The gist of the method:
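Caco-2 monolayers were grown 21 days on 3.0 μm-pore inserts. They were preincubated 30 min at 37 °C in HBSS with 10 mM HEPES, pH 7.4, and TEER was checked before and after. Transport of compound at 1 μM was run at 37 °C, quantified by LC-MS/MS, and converted to apparent permeability.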

Activity calls are given as the source filed them. No cut-off for these calls is given here.

In the case of `COc1cccc2[nH]c(C(=O)N[C@@H](CC(C)C)C(=O)N[C@@H](C[C@@H]3CCNC3=O)C(=O)c3nc4ccccc4s3)cc12`, the Drug metabolism entry in [1] and in data set [2] was “Metabolite_Detected” in each case. In addition, in data set [3], the 50% cytotoxic concentration (CC50) at 24 h is more than 100 µM. The outcome in data set [4] and in data set [5] was Active. In addition, in data set [6], the fraction unbound at 6 h was 0.01. Moreover, the “inhibition (INH)” value in data set [7], in [8] and in data set [9] was “Active” each time. Besides, the Activity entry in data set [10] is “Non-Toxic”. Also, in [11], the Cmax was 1.08 ng/mL. Moreover, the AUC(0-inf) in data set [12] worked out at 3.49 ng·h/mL. This compound also gave a half-life in data set [13] of 2.97 h. In data set [14], the MRT is 0.494 h. In addition, the clearance in [15] was 107 mL/min/kg. Further, the Papp at 2 h, 1 µM in data set [16] is 18.9 ×10⁻⁶ cm/s.
